According to ChEMBL document CHEMBL4261634, “Design and optimization of 2,3-dihydrobenzo[b][1,4]dioxine propanoic acids as novel GPR40 agonists with improved pharmacokinetic and safety profiles” (Bioorg Med Chem, 2018):
pEC50, pIC50: −log10 of the molar value. Active and inactive are the calls of the source. The rule behind the calls is not given here.

Columns and labels:
[1] = target: T1, Free fatty acid receptor 1 (Homo sapiens, UniProt O14842); test: Agonist activity at human GPR40 expressed in human HEK293 cells assessed as increase in intracellular calcium flux after 10 mins by fluorescence assay relative to linoleic acid; type: functional, cell-based
T1 sequence (O14842 whole entry): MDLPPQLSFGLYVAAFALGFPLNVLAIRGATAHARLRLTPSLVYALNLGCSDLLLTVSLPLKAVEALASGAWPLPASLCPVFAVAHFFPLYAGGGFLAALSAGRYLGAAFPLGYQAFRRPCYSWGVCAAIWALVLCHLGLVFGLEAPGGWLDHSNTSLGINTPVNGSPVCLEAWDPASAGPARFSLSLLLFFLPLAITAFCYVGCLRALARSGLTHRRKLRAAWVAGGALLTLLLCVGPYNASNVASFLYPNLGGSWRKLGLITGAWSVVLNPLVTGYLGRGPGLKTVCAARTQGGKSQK
How it was run: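 Human GPR40 activity read by calcium mobilization to give EC50. Emax expressed relative to linoleic acid as 100%. Mean ± SD, n = 3.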

[2] = target: T1, Free fatty acid receptor 1; test: Agonist activity at human GPR40 expressed in human HEK293 cells assessed as increase in intracellular calcium flux after 10 mins by fluorescence assay; type: functional, cell-based
How it was run: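 Human GPR40 activity read by calcium mobilization to give EC50. Mean ± SD, n = 3.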

[3] = Cmax in Sprague-Dawley rat at 10 mg/kg, po by LC-ESI-MS analysis; type: ADME, organism-based; parameters: dose 10 mg/kg, route oral; details: in vivo
How it was run: (§1)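 SD rats dosed orally (3 or 10 mg/kg) or by intravenous injection (1 mg/kg). Plasma PK parameters derived per route: Cmax, AUC0-t, Tmax, t1/2 and F after oral dosing; CL, AUC0-t, MRT, t1/2 and Vdss after iv dosing. Mean ± SD from three independent experiments (n = 3).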

[4] = target: ATP-binding cassette sub-family C member 2 (Homo sapiens, UniProt Q92887); test: Inhibition of human MRP2
ATP-binding cassette sub-family C member 2, sequence (Q92887 whole entry): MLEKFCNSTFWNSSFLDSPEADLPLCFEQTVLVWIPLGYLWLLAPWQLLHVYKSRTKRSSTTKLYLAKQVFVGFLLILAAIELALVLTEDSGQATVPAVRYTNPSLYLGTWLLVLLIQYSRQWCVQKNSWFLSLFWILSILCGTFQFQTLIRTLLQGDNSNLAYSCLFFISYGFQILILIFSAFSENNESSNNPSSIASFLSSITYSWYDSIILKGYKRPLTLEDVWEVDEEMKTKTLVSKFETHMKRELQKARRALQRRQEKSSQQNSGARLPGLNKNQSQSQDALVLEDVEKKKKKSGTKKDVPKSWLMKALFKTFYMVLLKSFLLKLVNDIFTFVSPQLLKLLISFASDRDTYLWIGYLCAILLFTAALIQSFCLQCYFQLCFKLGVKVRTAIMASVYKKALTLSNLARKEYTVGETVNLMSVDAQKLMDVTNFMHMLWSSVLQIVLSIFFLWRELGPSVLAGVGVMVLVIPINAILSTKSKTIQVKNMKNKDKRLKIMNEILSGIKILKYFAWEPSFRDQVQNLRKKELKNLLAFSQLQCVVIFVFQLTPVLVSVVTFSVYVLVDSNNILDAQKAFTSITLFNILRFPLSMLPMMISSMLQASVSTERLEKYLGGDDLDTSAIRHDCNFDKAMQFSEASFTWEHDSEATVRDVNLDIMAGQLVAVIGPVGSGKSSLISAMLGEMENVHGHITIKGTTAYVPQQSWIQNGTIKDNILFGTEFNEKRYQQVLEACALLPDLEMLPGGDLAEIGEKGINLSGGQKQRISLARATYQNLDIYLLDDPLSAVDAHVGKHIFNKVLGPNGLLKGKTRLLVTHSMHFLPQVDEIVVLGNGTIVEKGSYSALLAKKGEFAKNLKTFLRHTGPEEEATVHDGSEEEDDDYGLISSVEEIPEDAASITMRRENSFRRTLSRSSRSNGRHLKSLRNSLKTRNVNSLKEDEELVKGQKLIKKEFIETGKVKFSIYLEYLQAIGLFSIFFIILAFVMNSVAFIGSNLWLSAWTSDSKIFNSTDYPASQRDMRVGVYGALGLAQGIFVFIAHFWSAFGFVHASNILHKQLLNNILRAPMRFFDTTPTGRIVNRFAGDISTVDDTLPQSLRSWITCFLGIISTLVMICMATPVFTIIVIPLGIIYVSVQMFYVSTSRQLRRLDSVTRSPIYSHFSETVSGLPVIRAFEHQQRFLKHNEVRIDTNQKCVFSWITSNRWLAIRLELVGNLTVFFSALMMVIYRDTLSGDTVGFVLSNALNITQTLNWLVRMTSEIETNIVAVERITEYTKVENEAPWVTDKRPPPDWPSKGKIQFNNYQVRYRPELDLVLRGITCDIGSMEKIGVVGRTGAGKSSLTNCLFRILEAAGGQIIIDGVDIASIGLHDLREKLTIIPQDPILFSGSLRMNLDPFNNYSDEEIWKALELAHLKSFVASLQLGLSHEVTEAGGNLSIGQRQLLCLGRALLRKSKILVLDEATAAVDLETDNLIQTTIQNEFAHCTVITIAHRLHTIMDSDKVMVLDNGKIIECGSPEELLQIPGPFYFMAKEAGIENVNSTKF

[5] = test system: Rattus norvegicus; test: Antidiabetic activity in Sprague-Dawley rat assessed as reduction in blood glucose AUC (0 to 60 mins) at 10 mg/kg, po administered 60 mins prior to glucose challenge by OGTT; type: functional, organism-based
How it was run: (§2)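 OGTT in SD rats: compound given orally 60 min before a 3.0 g/kg glucose challenge. Blood glucose followed over time, and AUC0-60min or AUC0-120min calculated versus vehicle group. Mean ± SD, n = 8.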

[6] = Tmax in Sprague-Dawley rat at 10 mg/kg, po by LC-ESI-MS analysis; type: ADME, organism-based; details: in vivo; how it was run: as §1
[7] = Elimination half life in Sprague-Dawley rat at 10 mg/kg, po by LC-ESI-MS analysis; type: ADME, organism-based; details: in vivo, read-out: beta t1/2 (converted); how it was run: as §1
[8] = target: T2, Solute carrier organic anion transporter family member 1B3 (Homo sapiens, UniProt Q9NPD5); test: Inhibition of human OATP1B3; type: ADME
T2 sequence (Q9NPD5 whole entry): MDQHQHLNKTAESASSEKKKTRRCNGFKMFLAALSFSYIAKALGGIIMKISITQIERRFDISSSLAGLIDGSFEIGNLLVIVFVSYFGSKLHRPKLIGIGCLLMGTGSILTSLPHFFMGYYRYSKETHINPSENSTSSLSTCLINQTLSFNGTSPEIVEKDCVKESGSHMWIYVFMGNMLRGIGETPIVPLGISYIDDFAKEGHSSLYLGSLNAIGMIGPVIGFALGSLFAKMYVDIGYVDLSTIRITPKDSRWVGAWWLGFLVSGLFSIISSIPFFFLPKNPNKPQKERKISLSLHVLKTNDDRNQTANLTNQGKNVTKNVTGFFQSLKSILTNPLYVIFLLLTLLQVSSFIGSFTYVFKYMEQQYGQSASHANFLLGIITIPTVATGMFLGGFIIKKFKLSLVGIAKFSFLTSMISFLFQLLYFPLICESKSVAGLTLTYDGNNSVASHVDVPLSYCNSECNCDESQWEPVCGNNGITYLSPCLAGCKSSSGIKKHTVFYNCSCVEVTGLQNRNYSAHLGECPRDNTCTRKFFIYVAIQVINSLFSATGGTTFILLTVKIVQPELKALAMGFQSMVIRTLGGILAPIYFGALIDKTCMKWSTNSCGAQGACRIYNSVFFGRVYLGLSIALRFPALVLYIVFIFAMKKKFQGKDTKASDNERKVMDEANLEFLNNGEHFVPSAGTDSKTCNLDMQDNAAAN

[9] = target: T3, Solute carrier organic anion transporter family member 1B1 (Homo sapiens, UniProt Q9Y6L6); test: Inhibition of human OATP1BA
T3 sequence (Q9Y6L6 whole entry): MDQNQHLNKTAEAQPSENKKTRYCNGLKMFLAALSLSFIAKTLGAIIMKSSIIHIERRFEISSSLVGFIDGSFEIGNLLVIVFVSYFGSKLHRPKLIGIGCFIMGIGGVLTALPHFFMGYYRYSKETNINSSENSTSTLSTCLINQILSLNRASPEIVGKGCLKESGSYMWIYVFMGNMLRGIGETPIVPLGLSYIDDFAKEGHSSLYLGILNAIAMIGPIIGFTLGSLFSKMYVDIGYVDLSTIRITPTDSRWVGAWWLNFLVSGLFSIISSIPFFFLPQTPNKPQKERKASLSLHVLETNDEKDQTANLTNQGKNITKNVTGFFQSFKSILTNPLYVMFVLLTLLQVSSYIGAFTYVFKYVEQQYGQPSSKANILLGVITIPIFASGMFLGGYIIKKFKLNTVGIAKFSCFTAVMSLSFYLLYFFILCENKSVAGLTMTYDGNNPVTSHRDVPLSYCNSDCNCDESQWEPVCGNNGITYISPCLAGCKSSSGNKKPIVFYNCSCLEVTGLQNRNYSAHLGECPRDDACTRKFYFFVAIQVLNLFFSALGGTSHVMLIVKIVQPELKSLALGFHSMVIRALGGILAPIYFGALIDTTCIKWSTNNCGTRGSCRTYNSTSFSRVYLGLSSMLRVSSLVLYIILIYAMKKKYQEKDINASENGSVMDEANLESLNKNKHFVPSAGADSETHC

[10] = AUC (0 to t) in Sprague-Dawley rat at 10 mg/kg, po by LC-ESI-MS analysis; type: ADME, organism-based; details: in vivo; how it was run: as §1
[11] = test system: Rattus norvegicus; test: Antidiabetic activity in Sprague-Dawley rat assessed as reduction in blood glucose AUC (0 to 120 mins) at 10 mg/kg, po administered 60 mins prior to glucose challenge by OGTT; type: functional, organism-based; how it was run: as §2
[12] = test system: Hepatocyte; test: Toxicity in sandwich-cultured Sprague-Dawley rat hepatocytes assessed as inhibition of hepatobiliary transport by measuring biliary excretion index at 20 to 40 uM after 15 mins in presence of d8-TCA by LC-MS/MS analysis; type: cell-based; details: 0.25 h
How it was run: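 Sandwich-cultured rat hepatocytes incubated with compound and d8-TCA in standard (Ca2+-containing) or Ca2+-free buffer. Cellular d8-TCA measured, and the biliary excretion index calculated as the fraction of accumulated bile acid excreted into bile. Mean of three independent experiments.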

[13] = test system: Rattus norvegicus; test: Antidiabetic activity in Sprague-Dawley rat assessed as reduction in blood glucose excursion at 10 mg/kg, po administered 60 mins prior to glucose challenge by OGTT; type: functional, organism-based; how it was run: as §2

Emax [1] [%]	pEC50 [2]	SMILES	also measured
46	6.19	CCOC(CC(=O)O)c1ccc(OCC2COc3ccc(Cl)cc3O2)cc1 (stereo not drawn)	–
91	6.89	CC#C[C@@H](CC(=O)O)c1ccc(OC[C@H]2COc3ccc(OC)cc3O2)cc1	–
51	< 4.52	CC#C[C@@H](CC(=O)O)c1ccc(OC[C@H]2COc3ccc(C(C)=O)cc3O2)cc1	–
33	6.82	CC#C[C@@H](CC(=O)O)c1ccc(OC[C@H]2COc3cc(Cl)c(Cl)cc3O2)cc1	–
62	5.51	Cn1cncc1C(CC(=O)O)c1ccc(OCC2COc3ccc(Cl)cc3O2)cc1 (stereo not drawn)	–
42	< 4.52	CC#C[C@@H](CC(=O)O)c1ccc(OC[C@H]2COc3ccc(CO)cc3O2)cc1	–
33	< 4.30	CC#C[C@@H](CC(=O)O)c1ccc(OC[C@H]2COc3ccc(C(=O)N4CCOCC4)cc3O2)cc1	–
95	6.28	CC#C[C@@H](CC(=O)O)c1ccc(OC[C@H]2COc3cccc(Cl)c3O2)cc1	–
–	–	Cc1cc(OCCCS(C)(=O)=O)cc(C)c1-c1cccc(COc2ccc3c(c2)OC[C@H]3CC(=O)O)c1	Cmax [3]: 19400 ng/mL; pIC50 [4]: 5.62; Activity [5]: Active; Tmax [6]: 3.5 h; half-life [7]: 3.94 h; pIC50 [8]: 4.95; pIC50 [9]: 5.64; AUC(0-t) [10]: 137 µg·h/mL; Activity [11]: Active; Activity [12]: Toxic; Activity [13]: Active
90	6.55	CC#C[C@@H](CC(=O)O)c1ccc(OC[C@H]2COc3ccc(OC(C)C)cc3O2)cc1	–
67	6.01	O=C(O)CCc1ccc(OCC2COc3cc(Br)ccc3O2)cc1F (stereo not drawn)	–
83	5.37	O=C(O)CC(c1ccc(F)cc1)c1ccc(OCC2COc3ccc(Cl)cc3O2)cc1 (stereo not drawn)	–
–	5.32	CCCCC/C=C\C/C=C\CCCCCCCC(=O)O [LINOLEIC ACID]	–
65	6.59	CC#C[C@@H](CC(=O)O)c1ccc(OC[C@@H]2COc3ccc(Cl)cc3O2)cc1	–
62	5.93	O=C(O)CC(c1ccncc1)c1ccc(OCC2COc3ccc(Cl)cc3O2)cc1 (stereo not drawn)	–
70	5.41	Cn1nncc1C(CC(=O)O)c1ccc(OCC2COc3ccc(Cl)cc3O2)cc1 (stereo not drawn)	–
55	4.57	CC#C[C@@H](CC(=O)O)c1ccc(OC[C@H]2COc3ccc(S(C)(=O)=O)cc3O2)cc1	–
50	6.08	O=C(O)CCc1ccc(OCC2COc3ccc(Cl)cc3O2)cc1F (stereo not drawn)	–
82	6.70	CC#C[C@@H](CC(=O)O)c1ccc(OC[C@H]2COc3cc(Br)c(Cl)cc3O2)cc1	–
63	5.99	O=C(O)CC(c1ccc(OCC2COc3ccc(Cl)cc3O2)cc1)c1cnco1 (stereo not drawn)	–
